Experimental data published in PMC8144927 (Virology, 2021).

Target: angiotensin-converting enzyme 2 (ACE2) (Homo sapiens, UniProt Q9BYF1)
Experiment: SPR
Type: binding
Outline: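 Nitrilotriacetic acid (NTA) sensor chip surface primed and charged with Ni2+ by sequential injection of 200 mM imidazole and 40 mM NiCl2. His6-tagged ACE2 protein at 20 μg/mL captured on the chip, with test compound as analyte. Supporting ACE2h cell membrane chromatography: 10.0 mm × 2.0 mm column, 37 °C, 0.2 mL/min, 2 mM phosphate-buffered saline (pH 7.4), detection at 284 nm.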

Chain of angiotensin-converting enzyme 2 (ACE2) (Q9BYF1 18-805): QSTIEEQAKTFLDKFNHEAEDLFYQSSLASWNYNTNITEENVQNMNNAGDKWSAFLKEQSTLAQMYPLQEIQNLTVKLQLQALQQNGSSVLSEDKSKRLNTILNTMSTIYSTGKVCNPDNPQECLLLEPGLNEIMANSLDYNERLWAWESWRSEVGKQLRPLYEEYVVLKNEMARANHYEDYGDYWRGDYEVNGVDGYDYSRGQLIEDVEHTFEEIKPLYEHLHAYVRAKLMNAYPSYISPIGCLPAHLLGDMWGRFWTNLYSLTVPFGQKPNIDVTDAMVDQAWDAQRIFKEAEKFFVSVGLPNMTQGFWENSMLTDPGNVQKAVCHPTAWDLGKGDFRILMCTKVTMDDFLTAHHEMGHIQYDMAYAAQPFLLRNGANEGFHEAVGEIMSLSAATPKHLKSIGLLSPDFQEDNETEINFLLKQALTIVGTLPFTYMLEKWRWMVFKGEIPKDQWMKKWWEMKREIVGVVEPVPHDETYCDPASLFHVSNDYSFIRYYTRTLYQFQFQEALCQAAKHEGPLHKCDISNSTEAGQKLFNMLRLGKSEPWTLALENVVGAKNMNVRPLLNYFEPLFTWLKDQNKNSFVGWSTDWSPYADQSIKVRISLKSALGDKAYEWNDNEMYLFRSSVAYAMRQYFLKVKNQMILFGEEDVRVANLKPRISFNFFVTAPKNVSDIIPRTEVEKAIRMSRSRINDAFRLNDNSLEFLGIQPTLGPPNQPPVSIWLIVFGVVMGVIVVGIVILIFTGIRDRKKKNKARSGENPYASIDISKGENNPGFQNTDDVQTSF

## CN1CCCC(n2nc(Cc3ccc(Cl)cc3)c3ccccc3c2=O)CC1 (stereo not shown) [azelastine]
  Kd: 258 nM
